ChEMBL document CHEMBL3286094, “Synthesis and biological evaluation of novel bisbenzimidazoles as Escherichia coli topoisomerase IA inhibitors and potential antibacterial agents” (J Med Chem, 2014)
In brackets after ≈: the same amount, converted by molar mass. Activity calls are given as the source filed them. The calls are words filed in the database; no cut-off is given here.

Tests used:
Escherichia coli [1] = assay: Antibacterial activity against ampicillin/ciprofloxacin/gentamicin/tetracycline-resistant Escherichia coli 555 assessed as growth inhibition after 18 to 24 hrs by broth microdilution method; assay type: functional
Escherichia coli [2] = assay: Bactericidal activity against ciprofloxacin-resistant Escherichia coli 72 by agar plating method; assay type: functional
Escherichia coli [3] = assay: Bactericidal activity against gentamicin/kanamycin/tetracycline/nalidixic acid-resistant Escherichia coli 360 by agar plating method; assay type: functional
Escherichia coli [4] = assay: Bactericidal activity against ampicillin/tetracycline/gentamicin-resistant Escherichia coli 451 by agar plating method; assay type: functional
Escherichia coli [5] = assay: Bactericidal activity against chloramphenicol/ampicillin/trimethoprim/ciprofloxacin/nalidixic acid-resistant Escherichia coli 59 by agar plating method; assay type: functional
Escherichia coli [6] = assay: Bactericidal activity against ampicillin/kanamycin/trimethoprim/tetracyclin/ciprofloxacin/nalidixic acid-resistant Escherichia coli 81 by agar plating method; assay type: functional
Escherichia coli [7] = assay: Bactericidal activity against ampicillin/chloramphenicol/ciprofloxacin/gentamicin/tetracycline-resistant Escherichia coli 401 by agar plating method; assay type: functional
Escherichia coli [8] = assay: Antibacterial activity against Escherichia coli ATCC 25922 assessed as growth inhibition after 18 to 24 hrs by broth microdilution method; assay type: functional
Escherichia coli [9] = assay: Antibacterial activity against ciprofloxacin-resistant Escherichia coli 72 assessed as growth inhibition after 18 to 24 hrs by broth microdilution method; assay type: functional
Escherichia coli [10] = assay: Antibacterial activity against gentamicin/kanamycin/tetracycline/nalidixic acid-resistant Escherichia coli 360 assessed as growth inhibition after 18 to 24 hrs by broth microdilution method; assay type: functional
Escherichia coli [11] = assay: Bactericidal activity against multidrug-resistant Escherichia coli IP9 isolated from water source by agar plating method
Escherichia coli [12] = assay: Bactericidal activity against multidrug-resistant Escherichia coli IS 54 isolated from water source by agar plating method; settings: IS 54, Water
Escherichia coli [13] = assay: Bactericidal activity against cefazolinl/ampicillin/piperacillin/cefuroxime/cefepime/cefotaxime/tetracycline/trimethoprim-resistant Escherichia coli KK16 isolated from water source by agar plating method
Escherichia coli [14] = assay: Antibacterial activity against cefazolinl/ampicillin/piperacillin/cefuroxime/cefepime/cefotaxime/tetracycline/ciprofloxacin-resistant Escherichia coli NG3 isolated from water source assessed as growth inhibition after 18 to 24 hrs by broth microdilution method
Escherichia coli [15] = assay: Antibacterial activity against cefazolinl/ampicillin/piperacillin/cefuroxime/cefepime/cefotaxime/tetracycline/trimethoprim-resistant Escherichia coli KK16 isolated from water source assessed as growth inhibition after 18 to 24 hrs by broth microdilution method
Escherichia coli [16] = assay: Inhibition of Escherichia coli DNA topoisomerase-1A using supercoiled pHOT1 plasmid DNA as substrate assessed as inhibition of DNA relaxation at 5 to 100 uM after 30 mins by agarose gel electrophoresis in presence of 25 mM MgCl2
[17] = Binding affinity to d(ATATATATATATAT)2 DNA (unknown origin) by fluorescence spectroscopic analysis
How it was run: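 Fluorescence titration of the compound with a poly(AT) DNA sequence, with the binding constant derived from the titration.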

Escherichia coli [18] = assay: Binding affinity to Escherichia coli DNA topoisomerase-1A by isothermal titration calorimetric analysis in presence of MgCl2/KCl
How it was run: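 Isothermal titration calorimetry with sequential injections of EcTopo 1A into the compound solution. Raw heats were corrected using injections of identical amounts of EcTopo 1A into buffer alone. Binding affinity constant and binding free energy were derived from the thermogram.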

Escherichia coli [19] = assay: Antibacterial activity against Escherichia coli ATCC 25922 in iv dosed Balb/c systemic infection model assessed as increase in survival administered single bolus dose measured every day for 7 days; assay type: functional
How it was run: (§1)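 Mice were infected intraperitoneally with E. coli ATCC 25922 suspended in saline. Treatment was a single bolus intravenous tail-vein injection at 3, 5 or 7 mg/kg body weight, dissolved in sterile water. A vehicle-only group served as control. Survival was monitored after infection.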

Escherichia coli [20] = assay: Antibacterial activity against Escherichia coli ATCC 25922 in Balb/c systemic infection model assessed as increase in survival at 7 mg/kg, iv administered single bolus dose measured every day for 7 days relative to vehicle-treated control; assay type: functional; settings: ATCC 25922, in Mus musculus, 168 h; how it was run: as §1
Escherichia coli [21] = assay: Antibacterial activity against Escherichia coli ATCC 25922 in iv dosed Balb/c neutropenic thigh infection model assessed as concentration required to cause 1 log10CFU reduction per gram of thigh administered as single bolus dose at 2 hrs post inoculation measured after 24 hrs; assay type: functional
How it was run: (§2)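 Neutropenic thigh infection with E. coli ATCC 25922. Compound was dosed at 3 and 5 mg/kg body weight/day. Read-out was thigh bacterial burden, expressed as log reduction and compared with the static level.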

Escherichia coli [22] = assay: Antibacterial activity against Escherichia coli ATCC 25922 in iv dosed Balb/c neutropenic thigh infection model assessed as concentration required to cause 3 log10CFU reduction per gram of thigh administered as single bolus dose at 2 hrs post inoculation measured after 24 hrs; assay type: functional; how it was run: as §2
Escherichia coli [23] = assay: Antibacterial activity against Escherichia coli ATCC 25922 in iv dosed Balb/c neutropenic thigh infection model assessed as reduction of bacterial burden in thigh administered as single bolus dose at 2 hrs post inoculation measured after 24 hrs; assay type: functional; how it was run: as §2

Structure (SMILES)	MIC50 (Escherichia coli [1])	MIC90 (Escherichia coli [1])	MBC (Escherichia coli [2])	MBC (Escherichia coli [3])	MBC (Escherichia coli [4])	MBC (Escherichia coli [5])	MBC (Escherichia coli [6])	MBC (Escherichia coli [7])	MIC50 (Escherichia coli [8])	MIC90 (Escherichia coli [8])	MIC50 (Escherichia coli [9])	MIC90 (Escherichia coli [9])	MIC50 (Escherichia coli [10])	MIC90 (Escherichia coli [10])	MBC (Escherichia coli [12])	MBC (Escherichia coli [13])	MIC50 (Escherichia coli [14])	MIC90 (Escherichia coli [14])	MIC50 (Escherichia coli [15])	MIC90 (Escherichia coli [15])	also measured
CCOc1ccc(-c2nc3ccc(-c4nc5ccc(N6CCN(CCN(C)C)CC6)cc5[nH]4)cc3[nH]2)cc1	32 µg/mL (≈ 62.8 µM)	60.4 µg/mL (≈ 119 µM)	64 µg/mL (≈ 126 µM)	128 µg/mL (≈ 251 µM)	64 µg/mL (≈ 126 µM)	32 µg/mL (≈ 62.8 µM)	64 µg/mL (≈ 126 µM)	32 µg/mL (≈ 62.8 µM)	8 µg/mL (≈ 15.7 µM)	26.6 µg/mL (≈ 52.2 µM)	32 µg/mL (≈ 62.8 µM)	57.2 µg/mL (≈ 112 µM)	64 µg/mL (≈ 126 µM)	121 µg/mL (≈ 237 µM)	64 µg/mL (≈ 126 µM)	32 µg/mL (≈ 62.8 µM)	8 µg/mL (≈ 15.7 µM)	15 µg/mL (≈ 29.4 µM)	16 µg/mL (≈ 31.4 µM)	27.6 µg/mL (≈ 54.2 µM)	MBC (Escherichia coli [11]): 128 µg/mL (≈ 251 µM)
CCCN1CCN(c2ccc3nc(-c4ccc5nc(-c6ccc(OCC)cc6)[nH]c5c4)[nH]c3c2)CC1	4 µg/mL (≈ 8.32 µM)	6.8 µg/mL (≈ 14.1 µM)	4 µg/mL (≈ 8.32 µM)	2 µg/mL (≈ 4.16 µM)	2 µg/mL (≈ 4.16 µM)	4 µg/mL (≈ 8.32 µM)	2 µg/mL (≈ 4.16 µM)	2 µg/mL (≈ 4.16 µM)	0.2 µg/mL (≈ 0.416 µM)	3.3 µg/mL (≈ 6.87 µM)	2 µg/mL (≈ 4.16 µM)	3.1 µg/mL (≈ 6.45 µM)	1 µg/mL (≈ 2.08 µM)	1.6 µg/mL (≈ 3.33 µM)	2 µg/mL (≈ 4.16 µM)	2 µg/mL (≈ 4.16 µM)	0.5 µg/mL (≈ 1.04 µM)	1.7 µg/mL (≈ 3.54 µM)	0.5 µg/mL (≈ 1.04 µM)	1.8 µg/mL (≈ 3.75 µM)	inhibition (Escherichia coli [16]): Active; K [17]: 7 ×10⁷ /M; Ka (Escherichia coli [18]): 6.8 ×10⁶ /M; Activity (Escherichia coli [19]): Dose-dependent effect; ED50 (Escherichia coli [19]; ATCC 25922, in Mus musculus, 168 h): 5 mg/kg; survival at 7 mg/kg (Escherichia coli [20]): 75%; Activity (Escherichia coli [21]): 3 mg/kg/day; Activity (Escherichia coli [22]): 5 mg/kg/day; Activity (Escherichia coli [23]): Dose-dependent effect; MIC50 (Escherichia coli [23]; ATCC 25922, Thigh): 0.2 µg/mL (≈ 0.416 µM); MBC (Escherichia coli [11]): 4 µg/mL (≈ 8.32 µM)
COc1ccc(-c2nc3ccc(-c4nc5ccc(N6CCN(c7ncccn7)CC6)cc5[nH]4)cc3[nH]2)cc1OC	32 µg/mL (≈ 60.1 µM)	59.4 µg/mL (≈ 112 µM)	32 µg/mL (≈ 60.1 µM)	–	32 µg/mL (≈ 60.1 µM)	32 µg/mL (≈ 60.1 µM)	32 µg/mL (≈ 60.1 µM)	32 µg/mL (≈ 60.1 µM)	32 µg/mL (≈ 60.1 µM)	49 µg/mL (≈ 92 µM)	16 µg/mL (≈ 30 µM)	30.1 µg/mL (≈ 56.5 µM)	> 128 µg/mL	–	64 µg/mL (≈ 120 µM)	32 µg/mL (≈ 60.1 µM)	16 µg/mL (≈ 30 µM)	30.6 µg/mL (≈ 57.5 µM)	16 µg/mL (≈ 30 µM)	30.4 µg/mL (≈ 57.1 µM)	–
COc1ccc(-c2nc3ccc(-c4nc5ccc(N6CCN(c7ccncc7)CC6)cc5[nH]4)cc3[nH]2)cc1OC	16 µg/mL (≈ 30.1 µM)	58.6 µg/mL (≈ 110 µM)	2 µg/mL (≈ 3.76 µM)	2 µg/mL (≈ 3.76 µM)	4 µg/mL (≈ 7.52 µM)	4 µg/mL (≈ 7.52 µM)	4 µg/mL (≈ 7.52 µM)	2 µg/mL (≈ 3.76 µM)	2 µg/mL (≈ 3.76 µM)	3.7 µg/mL (≈ 6.96 µM)	1 µg/mL (≈ 1.88 µM)	1.6 µg/mL (≈ 3.01 µM)	1 µg/mL (≈ 1.88 µM)	1.7 µg/mL (≈ 3.2 µM)	2 µg/mL (≈ 3.76 µM)	2 µg/mL (≈ 3.76 µM)	1 µg/mL (≈ 1.88 µM)	1.8 µg/mL (≈ 3.39 µM)	1 µg/mL (≈ 1.88 µM)	1.7 µg/mL (≈ 3.2 µM)	MBC (Escherichia coli [11]): 4 µg/mL (≈ 7.52 µM)
CCCN1CCN(c2ccc3nc(-c4ccc5nc(-c6ccc(OC)c(OC)c6)[nH]c5c4)[nH]c3c2)CC1	16 µg/mL (≈ 32.2 µM)	29.8 µg/mL (≈ 60 µM)	4 µg/mL (≈ 8.05 µM)	16 µg/mL (≈ 32.2 µM)	8 µg/mL (≈ 16.1 µM)	8 µg/mL (≈ 16.1 µM)	16 µg/mL (≈ 32.2 µM)	8 µg/mL (≈ 16.1 µM)	8 µg/mL (≈ 16.1 µM)	12.5 µg/mL (≈ 25.2 µM)	2 µg/mL (≈ 4.03 µM)	3.4 µg/mL (≈ 6.85 µM)	8 µg/mL (≈ 16.1 µM)	15.2 µg/mL (≈ 30.6 µM)	16 µg/mL (≈ 32.2 µM)	4 µg/mL (≈ 8.05 µM)	4 µg/mL (≈ 8.05 µM)	7.6 µg/mL (≈ 15.3 µM)	2 µg/mL (≈ 4.03 µM)	3.7 µg/mL (≈ 7.45 µM)	MBC (Escherichia coli [11]): 16 µg/mL (≈ 32.2 µM)
CCOc1ccc(-c2nc3ccc(-c4nc5ccc(N6CCN(CC)CC6)cc5[nH]4)cc3[nH]2)cc1	8 µg/mL (≈ 17.1 µM)	13.9 µg/mL (≈ 29.8 µM)	8 µg/mL (≈ 17.1 µM)	64 µg/mL (≈ 137 µM)	4 µg/mL (≈ 8.57 µM)	8 µg/mL (≈ 17.1 µM)	8 µg/mL (≈ 17.1 µM)	4 µg/mL (≈ 8.57 µM)	1.78 µg/mL (≈ 3.81 µM)	3.1 µg/mL (≈ 6.64 µM)	4 µg/mL (≈ 8.57 µM)	7.2 µg/mL (≈ 15.4 µM)	3 µg/mL (≈ 6.43 µM)	58.1 µg/mL (≈ 125 µM)	8 µg/mL (≈ 17.1 µM)	2 µg/mL (≈ 4.29 µM)	4 µg/mL (≈ 8.57 µM)	7.7 µg/mL (≈ 16.5 µM)	1 µg/mL (≈ 2.14 µM)	1.8 µg/mL (≈ 3.86 µM)	MBC (Escherichia coli [11]): 8 µg/mL (≈ 17.1 µM)
